The source made the active and inactive calls. The calls are words filed in the database; no cut-off is given here.
Experiments:
[1] = system: A-375; assay: Induction of apoptosis in human A375 cells assessed as early apoptotic cells at 20 uM after 48 hrs by annexin V/propidium iodide based flow cytometry; assay type: functional
In short: (§1)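 A375 cells attached overnight, then treated 48 h with test compound (30 μM) or curcumin (20 μM). Adherent and floating cells pooled, washed in PBS and resuspended at 10^6/mL in HEPES pH 7.4/NaCl/CaCl2 binding buffer. 10^5 cells stained 15 min at room temperature in the dark with FITC-annexin V and PI, then flow cytometry. Quadrants scored as early apoptotic, late apoptotic or necrotic. Three experiments.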

[2] = system: A-375; assay: Induction of apoptosis in human A375 cells assessed as late apoptotic cells at 20 uM after 48 hrs by annexin V/propidium iodide based flow cytometry; assay type: functional; in short: as §1
[3] = system: A-375; assay: Induction of apoptosis in human A375 cells assessed as necrotic apoptotic cells at 20 uM after 48 hrs by annexin V/propidium iodide based flow cytometry; assay type: functional; in short: as §1
[4] = system: A-375; assay: Antiproliferative activity against human A375 cells at 3 to 30 uM by MTT assay; assay type: functional, cell-based; details: TDE = time-dependent effect
In short: (§2)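 Cells grown in DMEM with 10% FBS, glutamine, HEPES and antibiotics at 37 °C, 5% CO2. Seeded at 1×10^4 cells/well and treated at 3, 10 or 30 μM for 24, 48 or 72 h. MTT (5 mg/mL stock) then added for 3 h at 37 °C. Crystals dissolved in 50% DMF/20% SDS pH 4.5; OD read at 620 nm. n = 3, mean ± SEM, ANOVA with Bonferroni.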

[5] = system: WM-115; assay: Antiproliferative activity against human WM115 cells at 3 to 30 uM by MTT assay; assay type: functional, cell-based; details: TDE = time-dependent effect; in short: as §2
[6] = system: SK-MEL-28; assay: Antiproliferative activity against human SK-MEL-28 cells at 3 to 30 uM by MTT assay; assay type: functional, cell-based; details: TDE = time-dependent effect; in short: as §2
[7] = system: A-375; assay: Antiproliferative activity against human A375 cells after 24 to 72 hrs by MTT assay; assay type: functional, cell-based; in short: as §2
[8] = system: WM-115; assay: Antiproliferative activity against human WM115 cells after 24 to 72 hrs by MTT assay; assay type: functional, cell-based; in short: as §2
[9] = system: SK-MEL-28; assay: Antiproliferative activity against human SK-MEL-28 cells after 24 to 72 hrs by MTT assay; assay type: functional, cell-based; in short: as §2
[10] = system: A-375; assay: Antiproliferative activity against human A375 cells at 30 uM after 72 hrs by MTT assay; assay type: functional; details: A-375, 72 h; in short: as §2
[11] = system: WM-115; assay: Antiproliferative activity against human WM115 cells at 30 uM after 72 hrs by MTT assay; assay type: functional; details: WM-115, 72 h; in short: as §2
[12] = system: SK-MEL-28; assay: Antiproliferative activity against human SK-MEL-28 cells at 30 uM after 72 hrs by MTT assay; assay type: functional; details: SK-MEL-28, 72 h; in short: as §2
[13] = Antiproliferative activity against human NHEM at 3 to 30 uM after 24 to 72 hrs by MTT assay
In short: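 Normal human epidermal melanocytes grown in melanocyte growth medium 2. Seeded at 1×10^4 cells/well and treated at 3, 10 or 30 μM for 24, 48 or 72 h. MTT (5 mg/mL stock) then added for 3 h at 37 °C. Formazan dissolved in 50% DMF/20% SDS pH 4.5; absorbance at 620 nm.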

[14] = system: A-375; assay: Induction of apoptosis in human A375 cells assessed as early apoptotic cells at 30 uM after 48 hrs by annexin V/propidium iodide based flow cytometry; assay type: functional; in short: as §1
[15] = system: A-375; assay: Induction of apoptosis in human A375 cells assessed as late apoptotic cells at 30 uM after 48 hrs by annexin V/propidium iodide based flow cytometry; assay type: functional; in short: as §1
[16] = system: A-375; assay: Induction of apoptosis in human A375 cells assessed as necrotic apoptotic cells at 30 uM after 48 hrs by annexin V/propidium iodide based flow cytometry; assay type: functional; in short: as §1
[17] = system: A-375; assay: Activation of caspase 3 in human A375 cells assessed as reduction in pro-caspase 3 at 30 uM by Western blot analysis; assay type: functional, cell-based; details: TDE = time-dependent effect
In short: (§3)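 Whole-cell A375 lysates collected 0, 1, 2, 4 and 8 h after 30 μM treatment, made in Tris/HCl pH 7.4 buffer with 0.1% Triton X-100, EDTA, vanadate, PMSF and protease inhibitors. 20 μg protein per lane on SDS-PAGE and nitrocellulose. Probed overnight at 4 °C for pro-caspase-3 and PARP, with β-actin; HRP secondary, ECL detection. Three separate experiments.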

[18] = system: A-375; assay: Inhibition of NF-kappaB activation in human A375 cells assessed as IkappaB-alpha degradation at 30 uM by Western blot analysis; assay type: cell-based; details: TDE = time-dependent effect
In short: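 A375 cells treated at 30 μM for 1, 2, 4 and 8 h. Cytosolic extracts (40 μg protein) run on SDS-PAGE and transferred to nitrocellulose. Probed overnight at 4 °C for IκB-α, HRP secondary, ECL detection. Three separate experiments.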

[19] = system: A-375; assay: Inhibition of NF-kappaB DNA binding activity in human A375 cells at 30 uM after 1 hr by electrophoretic mobility shift assay; assay type: cell-based
In short: (§4)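 A375 cells treated at 30 μM; whole-cell extracts taken at 0, 1, 2, 4, 8 and 24 h. Extract (12 μg protein in 0.1% Triton X-100 buffer) incubated 30 min with 32P-labelled κB probe. Complexes resolved on nondenaturing 4% polyacrylamide gel and quantified by phosphorimaging, normalized to the nonspecific protein-DNA complex in the same lane. Three experiments.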

[20] = system: A-375; assay: Inhibition of NF-kappaB DNA binding activity in human A375 cells at 30 uM after 2 hrs by electrophoretic mobility shift assay; assay type: cell-based; in short: as §4
[21] = system: A-375; assay: Inhibition of NF-kappaB DNA binding activity in human A375 cells at 30 uM after 4 hrs by electrophoretic mobility shift assay; assay type: cell-based; in short: as §4
[22] = system: A-375; assay: Inhibition of NF-kappaB DNA binding activity in human A375 cells at 30 uM after 8 hrs by electrophoretic mobility shift assay; assay type: cell-based; in short: as §4
[23] = system: A-375; assay: Inhibition of NF-kappaB DNA binding activity in human A375 cells at 30 uM after 24 hrs by electrophoretic mobility shift assay; assay type: cell-based; in short: as §4
[24] = Decrease in NFkappaB-mediated XIAP gene expression in human A375 cells at 30 uM after 8 hrs by Western blot analysis; assay type: cell-based; details: A-375
[25] = Decrease in NFkappaB-mediated c-FLIP gene expression in human A375 cells at 30 uM after 8 hrs by Western blot analysis; assay type: cell-based; details: A-375
[26] = system: A-375; assay: Activation of caspase 3 in human A375 cells assessed as cleavage of substrate PARP at 30 uM by Western blot analysis; assay type: functional, cell-based; in short: as §3

COc1cc(/C=C/C(=O)CC(=O)/C=C/c2ccc(O)c(OC)c2)ccc1O [CURCUMIN]
Activity [1]: 3.4% | Activity [2]: 80% | Activity [3]: 10.3%

C[C@H](/C=C/[C@@]1(O)[C@H](CO)CC(=O)CC1(C)C)O[C@@H]1O[C@H](CO)[C@@H](O)[C@H](O)[C@H]1O [LAUROSIDE B]
inhibition [4]: tde | inhibition [5]: tde | inhibition [6]: tde | inhibition [7]: Dose-dependent effect | inhibition [8]: Dose-dependent effect | inhibition [9]: Dose-dependent effect | inhibition at 30 µM [10]: 65% | inhibition at 30 µM [11]: 50% | inhibition at 30 µM [12]: 33% | Activity [13]: Non-toxic | Activity [14]: 0.6% | Activity [15]: 35% | Activity [16]: 5.1% | Activity [17]: tde | Activity [18]: tde | inhibition [19]: 6% | inhibition [20]: 20% | inhibition [21]: 60% | inhibition [22]: 86% | inhibition [23]: 100% | Activity [24]: Active | Activity [25]: Active | Activity [26]: Active
